Activity calls are given as the source filed them. No cut-off for these calls is given here.
What was measured:
[1] = target: T1, Growth hormone secretagogue receptor type 1 (Homo sapiens, UniProt Q92847); assay: Tested for growth hormone secretagogue activity in A93 cell line using a calcium flux assay at 10 uM (Relative to compound T1); NA means not active; format: functional, cell-based
[2] = target: T1, Growth hormone secretagogue receptor type 1; assay: Binding affinity for human growth hormone secretagogue receptor was determined using [125I]ghrelin
Procedure, shortened: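 Competition binding with (125I)ghrelin (human) at the GHS receptor, run by a contract laboratory following published methods. Ki values were derived from binding curves.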

[3] = target: T1, Growth hormone secretagogue receptor type 1; assay: Tested for growth hormone secretagogue activity in A93 cell line using a calcium flux assay at 10 uM (Relative to compound T1); format: functional, cell-based
[4] = target: T1, Growth hormone secretagogue receptor type 1; assay: Binding affinity for human growth hormone secretagogue receptor using [125I]ghrelin; NA means not active
Procedure, shortened: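 Radioligand displacement with (125I)ghrelin (human) at GHS receptor, run by a contract lab following published methods; Ki values reported; binding curves in supplement.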

T1 sequence (Q92847 whole entry): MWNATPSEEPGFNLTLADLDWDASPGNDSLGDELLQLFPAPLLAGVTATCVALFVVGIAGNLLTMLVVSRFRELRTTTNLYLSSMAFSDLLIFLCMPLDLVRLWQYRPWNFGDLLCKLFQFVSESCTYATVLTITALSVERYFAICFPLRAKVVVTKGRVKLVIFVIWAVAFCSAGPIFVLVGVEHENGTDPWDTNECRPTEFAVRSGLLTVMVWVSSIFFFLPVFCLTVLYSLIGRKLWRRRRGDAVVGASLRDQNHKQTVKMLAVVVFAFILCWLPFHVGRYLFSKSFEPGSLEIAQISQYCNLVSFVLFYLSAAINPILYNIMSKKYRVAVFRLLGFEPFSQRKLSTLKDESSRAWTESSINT

Activity [1] | Ki [2] | Activity [3] | SMILES | also measured
– | 280 nM | 1.6 | CCCCC(C(=O)NC1CCCCC1)N(CCCN(CC)CC)C(=O)c1ccc(-c2ccccc2)[nH]1 (stereo unspecified) | –
– | 1290 nM | 0.57 | CCN(CC)CCCN(C(=O)c1ccc(-c2ccccc2)[nH]1)C(C(=O)NC1CCCCC1)c1ccc(F)cc1 (stereo unspecified) | –
inactive | – | – | CCN(CC)CCCN(C(=O)c1ccc(-c2ccccc2)[nH]1)C(C(=O)NC1CCCCC1)c1ccco1 (stereo unspecified) | –
inactive | – | – | CCN(CC)CCCN(C(=O)c1ccc(-c2ccccc2)[nH]1)C(C(=O)NC1CCCCC1)c1cccs1 (stereo unspecified) | –
– | 1170 nM | 0.28 | CCN(CC)CCCN(C(=O)c1ccc(-c2ccccc2)[nH]1)C(Cc1ccc(C)o1)C(=O)NC1CCCCC1 (stereo unspecified) | –
– | 910 nM | 1.16 | CCN(CC)CCCN(C(=O)c1ccc(-c2ccccc2)[nH]1)C(C(=O)NC1CCCCC1)c1ccncc1 (stereo unspecified) | –
– | 220 nM | 1.23 | CCC(C(=O)NC1CCCCC1)N(CCCN(CC)CC)C(=O)c1ccc(-c2ccccc2)[nH]1 (stereo unspecified) | –
inactive | – | – | CCN(CC)CCCN(C(=O)c1ccc(-c2ccccc2)[nH]1)C(C(=O)NC1CCCCC1)c1ccc(C)cc1 (stereo unspecified) | –
– | 2630 nM | 0.32 | CCN(CC)CCCN(C(=O)c1ccc(-c2ccccc2)[nH]1)C(C(=O)NC1CCCCC1)c1ccc(OC)c(OC)c1 (stereo unspecified) | –
inactive | – | – | CCOc1ccc(C(C(=O)NC2CCCCC2)N(CCCN(CC)CC)C(=O)c2ccc(-c3ccccc3)[nH]2)cc1 (stereo unspecified) | –
– | 1320 nM | 0.52 | CCN(CC)CCCN(C(=O)c1ccc(-c2ccccc2)[nH]1)C(C(=O)NC1CCCCC1)c1ccc(O)cc1 (stereo unspecified) | –
– | 1920 nM | 0.96 | CCN(CC)CCCN(C(=O)c1ccc(-c2ccccc2)[nH]1)C(C)C(=O)NC1CCCCC1 (stereo unspecified) | –
– | 870 nM | 1.37 | CCCC(C(=O)NC1CCCCC1)N(CCCN(CC)CC)C(=O)c1ccc(-c2ccccc2)[nH]1 (stereo unspecified) | –

Second part, the molecule before the results:

SMILES | Activity [1] | Ki [2] | Activity [3] | also measured
O=C(NC1CCCC1)C(c1ccncc1)N(CCCN1CCOCC1)C(=O)c1ccc(-c2ccccc2)[nH]1 (stereo unspecified) | inactive | – | – | –
CCN(CC)CCN1C(=O)[C@@](O)(c2ccccc2Cl)c2c1cc(C(N)=O)cc2C(F)(F)F | – | – | – | IC50 [2]: 1.2 nM
CCN(CC)CCCN(C(=O)c1ccc(-c2ccccc2)[nH]1)C(C(=O)NCc1ccc(F)cc1)c1ccc(F)cc1 (stereo unspecified) | – | 1150 nM | 0.45 | –
CCN(CC)CCCN(C(=O)Cn1nnc(-c2ccc(OC)c(OC)c2)n1)C(C(=O)NC1CCCCC1)c1ccc(F)cc1 (stereo unspecified) | inactive | – | – | –
O=C(NC1CCCCC1)C(c1ccc(F)cc1)N(CCN1CCOCC1)C(=O)c1ccc(-c2ccccc2)[nH]1 (stereo unspecified) | inactive | – | – | –
CC(C)(C)NC(=O)C(c1ccc(F)cc1)N(CCCN1CCOCC1)C(=O)c1ccc(-c2ccccc2)[nH]1 (stereo unspecified) | – | – | – | Ki [4]: Not Active
CCN(CC)CCCN(C(=O)CCN1CCCc2ccccc21)C(C(=O)NC1CCCCC1)c1ccc(F)cc1 (stereo unspecified) | – | 2030 nM | 0.31 | –
COc1ccc(CN(C(=O)c2ccc(-c3ccccc3)[nH]2)C(C)C(=O)NC2CCCCC2)cc1 (stereo unspecified) | inactive | – | – | –
COc1ccc(CN(C(=O)c2ccc(-c3ccccc3)[nH]2)C(C(=O)NC2CCCCC2)c2ccc(F)cc2)cc1 (stereo unspecified) | inactive | – | – | –
CCOC(=O)CN(C(=O)c1ccc(-c2ccccc2)[nH]1)C(C)C(=O)NC1CCCCC1 (stereo unspecified) | inactive | – | – | –
O=C(NC1CCCCC1)C(c1ccc(F)cc1)N(C(=O)c1ccc(-c2ccccc2)[nH]1)c1ccccc1 (stereo unspecified) | inactive | – | – | –
Cc1ccc(CC(C(=O)NC2CCCCC2)N(Cc2ccccc2)C(=O)c2ccc(-c3ccccc3)[nH]2)o1 (stereo unspecified) | inactive | – | – | –
CCN(CC)CCN(C(=O)c1ccc(CN2CCCCC2)o1)C(C(=O)NC1CCCCC1)c1ccc(N(C)C)cc1 (stereo unspecified) | inactive | – | – | –
O=C(NC1CCCCC1)C(c1ccc(F)cc1)N(CCCN1CCOCC1)C(=O)c1ccc(CN2CCOCC2)o1 (stereo unspecified) | inactive | – | – | –
O=C(NC1CCCCC1)C(c1ccc(F)cc1)N(C(=O)c1ccc(-c2ccccc2)[nH]1)C1CCCCC1 (stereo unspecified) | inactive | – | – | –
O=C(NC1CCCCC1)C(c1ccc(F)cc1)N(CCCN1CCOCC1)C(=O)c1ccc(-c2ccccc2)[nH]1 (stereo unspecified) | – | – | – | Ki [4]: Not Active
CCN(CC)CCN(C(=O)c1ccc(-c2ccccc2)[nH]1)C(C(=O)NC1CCCCC1)c1ccc(F)cc1 (stereo unspecified) | – | 1370 nM | 0.24 | –
CCN(CC)CCCN(C(=O)c1ccc(-c2ccccc2)[nH]1)C(C(=O)NC1CCCCC1)c1cc(OC)ccc1OC (stereo unspecified) | inactive | – | – | –
Cc1ccc(CC(C(=O)NC2CCCCC2)N(C(=O)c2ccc(-c3ccccc3)[nH]2)C2CCCC2)o1 (stereo unspecified) | inactive | – | – | –
CCN(CC)CCCN(C(=O)c1ccc(-c2ccccc2)[nH]1)C(C)C(=O)NC(C)(C)C (stereo unspecified) | – | 1180 nM | 0.38 | –
CCN(CC)CCN(C(=O)c1ccc(-c2ccccc2)[nH]1)C(C(=O)NC1CCCCC1)c1c[nH]c2ccccc12 (stereo unspecified) | inactive | – | – | –
CCN(CC)CCCN(C(=O)c1ccc(-c2ccccc2)[nH]1)C(C(=O)NC1CCCCC1)c1cc(OC)c(OC)c(OC)c1 (stereo unspecified) | inactive | – | – | –
CCN(CC)CCCN(C(=O)c1snc(C(N)=O)c1N)C(C(=O)NC1CCCCC1)c1ccc(F)cc1 (stereo unspecified) | inactive | – | – | –
O=C(NC1CCCC1)C(c1ccncc1)N(C(=O)c1ccc(-c2ccccc2)[nH]1)c1ccccc1 (stereo unspecified) | inactive | – | – | –
CCN(CC)CCN(C(=O)c1ccc(CN2CCCCC2)o1)C(C(=O)NC1CCCCC1)c1ccc(F)cc1 (stereo unspecified) | – | – | – | Ki [4]: Not Active
